Target: not listed separately
Experiment: In vitro potency against TNF alpha induced expression of Selectin E on human vascular endothelial cells using CAM ELISA assay

Structure (SMILES)	IC50
Cc1occc1Sc1cncc2sc(C(N)=O)cc12 [4-(2-Methyl-furan-3-ylsulfanyl)-thieno[2,3-c]pyridine-2-carboxylic acid amide]	600 nM
CCc1cc2c(=O)[nH]cnc2s1 [MLS000029626]	> 100000 nM
NC(=O)c1cc2c(Sc3ccccn3)cncc2s1 [4-(Pyridin-2-ylsulfanyl)-thieno[2,3-c]pyridine-2-carboxylic acid amide]	660 nM
Cc1ccc(Sc2cncc3sc(/C=N/OCC(=O)O)cc23)cc1 [(4-p-Tolylsulfanyl-thieno[2,3-c]pyridin-2-ylmethyleneaminooxy)-acetic acid]	> 4000 nM
CCc1cc2c(Sc3nnc(N)s3)ncnc2s1 [GNF-Pf-1931]	3000 nM
Cc1ccc(Sc2cncc3sccc23)cc1 [4-p-Tolylsulfanyl-thieno[2,3-c]pyridine]	1700 nM
Cc1ccc(Sc2cncc3sc(C(=O)NCCCN4CCOCC4)cc23)cc1 [4-p-Tolylsulfanyl-thieno[2,3-c]pyridine-2-carboxylic acid (3-morpholin-4-yl-propyl)-amide]	> 4000 nM
Cc1ccc(Sc2cncc3sc(C(N)=S)cc23)cc1 [4-p-Tolylsulfanyl-thieno[2,3-c]pyridine-2-carbothioic acid amide]	150 nM
NC(=O)c1cc2c(Sc3ccc(Cl)c(Cl)c3)cncc2s1 [4-(3,4-Dichloro-phenylsulfanyl)-thieno[2,3-c]pyridine-2-carboxylic acid amide]	100 nM
Cc1ccc(Sc2cncc3sc(C(N)=O)cc23)c(C)c1 [4-(2,4-Dimethyl-phenylsulfanyl)-thieno[2,3-c]pyridine-2-carboxylic acid amide]	43 nM
Cc1cccc(Sc2cncc3sc(C(N)=O)cc23)c1 [4-m-Tolylsulfanyl-thieno[2,3-c]pyridine-2-carboxylic acid amide]	45 nM
CCc1cc2c(Cl)ncnc2s1 [4-Chloro-6-ethyl-thieno[2,3-d]pyrimidine]	27000 nM
Cc1ccc(Sc2cncc3sc(C(N)=O)cc23)cc1C [4-(3,4-Dimethyl-phenylsulfanyl)-thieno[2,3-c]pyridine-2-carboxylic acid amide]	13 nM
CCc1cc2c(SCc3ccccc3)ncnc2s1 [4-Benzylsulfanyl-6-ethyl-thieno[2,3-d]pyrimidine]	95000 nM
Cc1ccc(Sc2ccnc3sc(C(N)=O)cc23)cc1 [4-p-Tolylsulfanyl-thieno[2,3-b]pyridine-2-carboxylic acid amide]	16000 nM
CCc1cc2c(Sc3nnc(C)s3)ncnc2s1 [6-Ethyl-4-(5-methyl-[1,3,4]thiadiazol-2-ylsulfanyl)-thieno[2,3-d]pyrimidine]	4000 nM
NC(=O)c1cc2c(Sc3ccc(C(F)(F)F)cc3)cncc2s1 [4-(4-Trifluoromethyl-phenylsulfanyl)-thieno[2,3-c]pyridine-2-carboxylic acid amide]	44 nM
Cc1ccc(Sc2cncc3sc(C(=O)NN)cc23)cc1 [4-p-Tolylsulfanyl-thieno[2,3-c]pyridine-2-carboxylic acid hydrazide]	32 nM
CCc1cc2c(NCc3ccccc3)ncnc2s1 [Benzyl-(6-ethyl-thieno[2,3-d]pyrimidin-4-yl)-amine]	49000 nM

Target: Intercellular adhesion molecule 1 (Homo sapiens, UniProt P05362)
Sequence (P05362 whole entry): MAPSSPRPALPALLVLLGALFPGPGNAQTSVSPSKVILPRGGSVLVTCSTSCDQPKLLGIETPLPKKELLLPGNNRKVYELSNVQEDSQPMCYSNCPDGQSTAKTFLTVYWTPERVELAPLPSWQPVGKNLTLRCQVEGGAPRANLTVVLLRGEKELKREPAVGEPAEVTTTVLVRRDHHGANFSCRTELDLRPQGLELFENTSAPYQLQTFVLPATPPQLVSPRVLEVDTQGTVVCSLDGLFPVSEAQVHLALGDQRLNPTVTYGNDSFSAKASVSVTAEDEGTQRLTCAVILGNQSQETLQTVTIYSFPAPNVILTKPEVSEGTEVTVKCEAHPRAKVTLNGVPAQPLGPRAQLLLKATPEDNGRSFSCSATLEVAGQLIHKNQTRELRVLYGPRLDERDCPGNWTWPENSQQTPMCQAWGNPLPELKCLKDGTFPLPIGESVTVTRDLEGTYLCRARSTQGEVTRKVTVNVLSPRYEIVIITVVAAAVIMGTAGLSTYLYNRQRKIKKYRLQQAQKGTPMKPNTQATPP
Experiment: In vitro potency against TNF alpha induced expression of intercellular adhesion molecule-1 on human vascular endothelial cells using CAM ELISA assay
Procedure, shortened: (§1)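 Surface E-selectin, ICAM-1 or VCAM-1 was detected with mouse monoclonal primary antibody (overnight, 4 °C), then HRP anti-mouse IgG and OPD, with absorbance read at 490 nm. IC50 from triplicates; SEM across repeat triplicate runs.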

Structure (SMILES)	IC50
Cc1ccc(Sc2cncc3sc(C(C)N=O)cc23)cc1 (centres undefined) [1-(4-p-Tolylsulfanyl-thieno[2,3-c]pyridin-2-yl)-ethanone oxime]	85 nM
Cc1ccc(Sc2cncc3sc(CN=O)cc23)cc1 [4-p-Tolylsulfanyl-thieno[2,3-c]pyridine-2-carbaldehyde oxime]	1900 nM

Target: T1, Vascular cell adhesion protein 1 (Homo sapiens, UniProt P19320)
T1 sequence (P19320 whole entry): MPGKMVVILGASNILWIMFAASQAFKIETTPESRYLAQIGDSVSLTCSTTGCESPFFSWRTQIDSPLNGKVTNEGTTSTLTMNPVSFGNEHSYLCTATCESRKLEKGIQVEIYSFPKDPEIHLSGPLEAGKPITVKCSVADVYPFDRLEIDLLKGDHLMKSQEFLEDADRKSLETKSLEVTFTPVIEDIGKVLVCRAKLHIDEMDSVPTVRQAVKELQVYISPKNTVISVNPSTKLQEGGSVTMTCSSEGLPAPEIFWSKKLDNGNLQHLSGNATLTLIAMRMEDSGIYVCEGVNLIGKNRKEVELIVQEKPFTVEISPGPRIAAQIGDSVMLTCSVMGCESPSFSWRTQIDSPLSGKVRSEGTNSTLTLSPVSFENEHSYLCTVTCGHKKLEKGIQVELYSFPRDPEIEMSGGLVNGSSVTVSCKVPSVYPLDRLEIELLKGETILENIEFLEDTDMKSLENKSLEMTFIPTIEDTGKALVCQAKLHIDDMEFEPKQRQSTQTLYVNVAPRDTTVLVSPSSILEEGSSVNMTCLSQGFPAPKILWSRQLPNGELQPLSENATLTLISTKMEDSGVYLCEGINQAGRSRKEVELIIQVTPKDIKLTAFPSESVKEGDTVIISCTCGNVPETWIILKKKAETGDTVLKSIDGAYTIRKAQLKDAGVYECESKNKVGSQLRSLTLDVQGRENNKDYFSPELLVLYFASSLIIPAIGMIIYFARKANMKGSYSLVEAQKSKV
Experiment: In vitro potency against TNF alpha induced expression of VCAM-1 on human vascular endothelial cells using CAM ELISA assay
Procedure, shortened: as §1

Structure (SMILES)	IC50
Cc1occc1Sc1cncc2sc(C(N)=O)cc12 [4-(2-Methyl-furan-3-ylsulfanyl)-thieno[2,3-c]pyridine-2-carboxylic acid amide]	> 1000 nM
CCc1cc2c(=O)[nH]cnc2s1 [MLS000029626]	> 100000 nM
NC(=O)c1cc2c(Sc3ccccn3)cncc2s1 [4-(Pyridin-2-ylsulfanyl)-thieno[2,3-c]pyridine-2-carboxylic acid amide]	65000 nM
Cc1ccc(Sc2cncc3sc(/C=N/OCC(=O)O)cc23)cc1 [(4-p-Tolylsulfanyl-thieno[2,3-c]pyridin-2-ylmethyleneaminooxy)-acetic acid]	> 4000 nM
Cc1ccc(Sc2cncc3sc(C(C)N=O)cc23)cc1 (centres undefined) [1-(4-p-Tolylsulfanyl-thieno[2,3-c]pyridin-2-yl)-ethanone oxime]	> 1000 nM
Cc1ccc(Sc2cncc3sc(CN=O)cc23)cc1 [4-p-Tolylsulfanyl-thieno[2,3-c]pyridine-2-carbaldehyde oxime]	> 4000 nM
Cc1ccc(Sc2cncc3sc(C(N)=O)cc23)cc1 [4-p-Tolylsulfanyl-thieno[2,3-c]pyridine-2-carboxylic acid amide]	> 1000 nM
CCc1cc2c(Sc3nnc(N)s3)ncnc2s1 [GNF-Pf-1931]	2500 nM
Cc1ccc(Sc2cncc3sccc23)cc1 [4-p-Tolylsulfanyl-thieno[2,3-c]pyridine]	2100 nM
Cc1ccc(Sc2cncc3sc(C(=O)NCCCN4CCOCC4)cc23)cc1 [4-p-Tolylsulfanyl-thieno[2,3-c]pyridine-2-carboxylic acid (3-morpholin-4-yl-propyl)-amide]	> 4000 nM
Cc1ccc(Sc2cncc3sc(C(N)=S)cc23)cc1 [4-p-Tolylsulfanyl-thieno[2,3-c]pyridine-2-carbothioic acid amide]	19000 nM
NC(=O)c1cc2c(Sc3ccc(Cl)c(Cl)c3)cncc2s1 [4-(3,4-Dichloro-phenylsulfanyl)-thieno[2,3-c]pyridine-2-carboxylic acid amide]	> 1000 nM
Cc1ccc(Sc2cncc3sc(C(N)=O)cc23)c(C)c1 [4-(2,4-Dimethyl-phenylsulfanyl)-thieno[2,3-c]pyridine-2-carboxylic acid amide]	770 nM
Cc1cccc(Sc2cncc3sc(C(N)=O)cc23)c1 [4-m-Tolylsulfanyl-thieno[2,3-c]pyridine-2-carboxylic acid amide]	> 4000 nM
CCc1cc2c(Cl)ncnc2s1 [4-Chloro-6-ethyl-thieno[2,3-d]pyrimidine]	18000 nM
Cc1ccc(Sc2cncc3sc(C(N)=O)cc23)cc1C [4-(3,4-Dimethyl-phenylsulfanyl)-thieno[2,3-c]pyridine-2-carboxylic acid amide]	> 1000 nM
CCc1cc2c(SCc3ccccc3)ncnc2s1 [4-Benzylsulfanyl-6-ethyl-thieno[2,3-d]pyrimidine]	17000 nM
Cc1ccc(Sc2ccnc3sc(C(N)=O)cc23)cc1 [4-p-Tolylsulfanyl-thieno[2,3-b]pyridine-2-carboxylic acid amide]	15000 nM
CCc1cc2c(Sc3nnc(C)s3)ncnc2s1 [6-Ethyl-4-(5-methyl-[1,3,4]thiadiazol-2-ylsulfanyl)-thieno[2,3-d]pyrimidine]	3500 nM
NC(=O)c1cc2c(Sc3ccc(C(F)(F)F)cc3)cncc2s1 [4-(4-Trifluoromethyl-phenylsulfanyl)-thieno[2,3-c]pyridine-2-carboxylic acid amide]	> 100 nM
Cc1ccc(Sc2cncc3sc(C(=O)NN)cc23)cc1 [4-p-Tolylsulfanyl-thieno[2,3-c]pyridine-2-carboxylic acid hydrazide]	46000 nM
CCc1cc2c(NCc3ccccc3)ncnc2s1 [Benzyl-(6-ethyl-thieno[2,3-d]pyrimidin-4-yl)-amine]	59000 nM

Target: not listed separately
Experiment: In vitro potency against TNF alpha induced expression of intercellular adhesion molecule-1 on human vascular endothelial cells using CAM ELISA assay

Structure (SMILES)	IC50
Cc1occc1Sc1cncc2sc(C(N)=O)cc12 [4-(2-Methyl-furan-3-ylsulfanyl)-thieno[2,3-c]pyridine-2-carboxylic acid amide]	570 nM
CCc1cc2c(=O)[nH]cnc2s1 [MLS000029626]	> 100000 nM
NC(=O)c1cc2c(Sc3ccccn3)cncc2s1 [4-(Pyridin-2-ylsulfanyl)-thieno[2,3-c]pyridine-2-carboxylic acid amide]	2300 nM
Cc1ccc(Sc2cncc3sc(/C=N/OCC(=O)O)cc23)cc1 [(4-p-Tolylsulfanyl-thieno[2,3-c]pyridin-2-ylmethyleneaminooxy)-acetic acid]	> 4000 nM
CCc1cc2c(Sc3nnc(N)s3)ncnc2s1 [GNF-Pf-1931]	6300 nM
Cc1ccc(Sc2cncc3sccc23)cc1 [4-p-Tolylsulfanyl-thieno[2,3-c]pyridine]	1800 nM
Cc1ccc(Sc2cncc3sc(C(=O)NCCCN4CCOCC4)cc23)cc1 [4-p-Tolylsulfanyl-thieno[2,3-c]pyridine-2-carboxylic acid (3-morpholin-4-yl-propyl)-amide]	> 4000 nM
Cc1ccc(Sc2cncc3sc(C(N)=S)cc23)cc1 [4-p-Tolylsulfanyl-thieno[2,3-c]pyridine-2-carbothioic acid amide]	160 nM
NC(=O)c1cc2c(Sc3ccc(Cl)c(Cl)c3)cncc2s1 [4-(3,4-Dichloro-phenylsulfanyl)-thieno[2,3-c]pyridine-2-carboxylic acid amide]	37 nM
Cc1ccc(Sc2cncc3sc(C(N)=O)cc23)c(C)c1 [4-(2,4-Dimethyl-phenylsulfanyl)-thieno[2,3-c]pyridine-2-carboxylic acid amide]	54 nM
Cc1cccc(Sc2cncc3sc(C(N)=O)cc23)c1 [4-m-Tolylsulfanyl-thieno[2,3-c]pyridine-2-carboxylic acid amide]	140 nM
CCc1cc2c(Cl)ncnc2s1 [4-Chloro-6-ethyl-thieno[2,3-d]pyrimidine]	> 100000 nM
Cc1ccc(Sc2cncc3sc(C(N)=O)cc23)cc1C [4-(3,4-Dimethyl-phenylsulfanyl)-thieno[2,3-c]pyridine-2-carboxylic acid amide]	8 nM
CCc1cc2c(SCc3ccccc3)ncnc2s1 [4-Benzylsulfanyl-6-ethyl-thieno[2,3-d]pyrimidine]	99000 nM
Cc1ccc(Sc2ccnc3sc(C(N)=O)cc23)cc1 [4-p-Tolylsulfanyl-thieno[2,3-b]pyridine-2-carboxylic acid amide]	39000 nM
CCc1cc2c(Sc3nnc(C)s3)ncnc2s1 [6-Ethyl-4-(5-methyl-[1,3,4]thiadiazol-2-ylsulfanyl)-thieno[2,3-d]pyrimidine]	5000 nM
NC(=O)c1cc2c(Sc3ccc(C(F)(F)F)cc3)cncc2s1 [4-(4-Trifluoromethyl-phenylsulfanyl)-thieno[2,3-c]pyridine-2-carboxylic acid amide]	39 nM
Cc1ccc(Sc2cncc3sc(C(=O)NN)cc23)cc1 [4-p-Tolylsulfanyl-thieno[2,3-c]pyridine-2-carboxylic acid hydrazide]	32 nM
CCc1cc2c(NCc3ccccc3)ncnc2s1 [Benzyl-(6-ethyl-thieno[2,3-d]pyrimidin-4-yl)-amine]	56000 nM

Target: T2, E-selectin (Homo sapiens, UniProt P16581)
T2 sequence (P16581 whole entry): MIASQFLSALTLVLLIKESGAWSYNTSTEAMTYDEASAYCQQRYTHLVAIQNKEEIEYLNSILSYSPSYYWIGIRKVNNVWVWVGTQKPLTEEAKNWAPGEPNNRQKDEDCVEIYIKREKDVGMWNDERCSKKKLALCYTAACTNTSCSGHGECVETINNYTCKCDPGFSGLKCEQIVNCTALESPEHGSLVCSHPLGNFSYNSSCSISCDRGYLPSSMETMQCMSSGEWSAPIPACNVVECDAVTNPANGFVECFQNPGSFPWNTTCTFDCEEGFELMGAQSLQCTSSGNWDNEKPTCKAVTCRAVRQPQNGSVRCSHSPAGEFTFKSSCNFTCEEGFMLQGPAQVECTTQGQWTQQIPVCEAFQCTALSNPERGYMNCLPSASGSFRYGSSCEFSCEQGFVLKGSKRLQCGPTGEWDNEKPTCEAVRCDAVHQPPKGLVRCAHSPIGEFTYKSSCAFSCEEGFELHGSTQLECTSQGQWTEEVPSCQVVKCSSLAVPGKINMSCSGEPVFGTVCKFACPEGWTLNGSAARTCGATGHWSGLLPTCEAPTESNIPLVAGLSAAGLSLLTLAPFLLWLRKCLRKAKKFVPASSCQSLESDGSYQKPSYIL
Experiment: In vitro potency against TNF alpha induced expression of Selectin E on human vascular endothelial cells using CAM ELISA assay
Procedure, shortened: as §1

Structure (SMILES)	IC50
Cc1ccc(Sc2cncc3sc(C(C)N=O)cc23)cc1 (centres undefined) [1-(4-p-Tolylsulfanyl-thieno[2,3-c]pyridin-2-yl)-ethanone oxime]	55 nM
Cc1ccc(Sc2cncc3sc(CN=O)cc23)cc1 [4-p-Tolylsulfanyl-thieno[2,3-c]pyridine-2-carbaldehyde oxime]	1500 nM

— BindingDB's records for doi:10.1021/jm000452m (Abbott Laboratories, 2001)
